The values below come from ChEMBL document CHEMBL4002581, “Versiquinazolines A-K, Fumiquinazoline-Type Alkaloids from the Gorgonian-Derived Fungus Aspergillus versicolor LZD-14-1” (J Nat Prod, 2016).

Bounds are passed on as bounds.

The IC50 is the point on the concentration scale where inhibition reaches its midpoint. Higher therefore signals weaker potency in that assay. For orientation: inhibition means how much of the control response was suppressed.

Test [1] can be described thus: Inhibition of thioredoxin reductase (unknown origin) measured after 5 mins by DTNB reduction assay. Further details: species or system Homo sapiens. The method in brief: (§1)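 TrxR inhibition was screened at 50 μM as % inhibition, and IC50 values are reported in μM. Curcumin was run as positive control. The procedure follows a previously described method.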
The test system of the next test is A2780. Description: Cytotoxicity against human A2780 cells by MTT assay. The test is classed as functional, cell-based. The gist of the method: (§2)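 Tetrazolium-based colorimetric (MTT) read-out of tumour-cell viability, run on A549 and A2780 lines.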
On the technique in general: Tetrazolium dyes change colour on reduction, which living cells bring about.

For a further test, the species on record is Homo sapiens. As to the kind of experiment: Inhibition of thioredoxin reductase (unknown origin) at 50 uM measured after 5 mins by DTNB reduction assay relative to control. The gist of the method: as §1
The next test has as its system A549. Description: Cytotoxicity against human A549 cells by MTT assay. In kind it is functional, cell-based. The method in brief:
as §2

Turning to `C[C@H]1C(=O)N2c3ccccc3[C@@]34C[C@H]5C(=O)N(CN1[C@H]23)[C@@H](O4)c1nc2ccccc2c(=O)n15`, the IC50 in test [1] is 20 µM; in the test on A2780, over 50 µM; with A549, over 50 µM. Besides, in the test listed under Homo sapiens, the inhibition came to 64%.
`CC[C@H](C)[C@@H]1C(=O)N2c3ccccc3[C@@]3(O)C[C@H](n4cnc5ccccc5c4=O)C(=O)N1[C@@H]23`: the IC50 with A2780 and with A549 was over 50 µM throughout. In the test listed under Homo sapiens, this compound registered an inhibition of 62%.
As for `CC[C@H](C)[C@H]1C(=O)N2c3ccccc3[C@@]3(O)C[C@H]4C(=O)N[C@H](c5nc6ccccc6c(=O)n54)N1[C@H]23`, the concentration for half-maximal inhibition (IC50) in the test with A2780 and with A549 was over 50 µM each time. In addition, the inhibition in the test listed under Homo sapiens was 43%.
As to `C=CC(C)(C)[C@@]12C=C(OC)C(=O)N3[C@@H](C)C(=O)N[C@]31N(O)c1ccccc12`, the IC50 is 13 µM in test [1], over 50 µM with A2780 and over 50 µM with A549. For the same compound, the inhibition in the test filed under Homo sapiens was 76%.
As for `O=C1NCc2nc3ccccc3c(=O)n2[C@H]1C[C@]1(O)c2ccccc2N2C(=O)C3(CC3)N[C@H]21`, the IC50 in the test on A2780 and in the test on A549 was over 50 µM in each case. This compound yielded an inhibition in the test filed under Homo sapiens of 28%.
`C=CC(C)(C)[C@@]12C=C(OC)C(=O)N3[C@@H](C)C(=O)N[C@]31N(OC)c1ccccc12`: the IC50 with A2780 and in the test on A549 was over 50 µM in each case. In the test filed under Homo sapiens, this compound yielded an inhibition of 13%.
The compound `COc1cc(/C=C/C(=O)CC(=O)/C=C/c2ccc(O)c(OC)c2)ccc1O` returned an inhibition in the test listed under Homo sapiens of 25%.
Take `O=C1[C@@H]2C[C@@]34O[C@@H](c5nc6ccccc6c(=O)n52)N1CN1[C@@H]3N(C(=O)C12CC2)c1ccccc14`: the IC50 in test [1] is 12 µM; in the test with A2780, over 50 µM; in the test with A549 it was over 50 µM. This compound yielded an inhibition in the test listed under Homo sapiens of 83%.
As to `O=C1N[C@H]2O[C@@]3(C[C@@H]1n1c2nc2ccccc2c1=O)c1ccccc1N1C(=O)C2(CC2)N[C@H]13`, the IC50 in the test with A2780 and with A549 was over 50 µM throughout. This compound displayed an inhibition in the test filed under Homo sapiens of 47%.
With `O=C1N[C@@H]2c3nc4ccccc4c(=O)n3[C@H]1C[C@]1(O)c3ccccc3N3C(=O)C4(CC4)N2[C@H]31`, the IC50 in the test on A2780 and with A549 was over 50 µM throughout. Moreover, the inhibition in the test filed under Homo sapiens is 17%.
In the case of `O=C1NCc2nc3c(O)cccc3c(=O)n2[C@H]1Cc1c[nH]c2ccccc12`, the IC50 with A2780 and with A549 was over 50 µM throughout. The compound also showed an inhibition in the test filed under Homo sapiens of 55%.
For `C[C@H]1C(=O)N2c3ccccc3[C@@]3(O)C[C@H]4C(=O)N[C@H](c5nc6ccccc6c(=O)n54)N1[C@H]23`, the IC50 in the test on A2780 and with A549 was over 50 µM throughout. Also, the inhibition in the test filed under Homo sapiens stood at 38%.
Turning to `COC(=O)[C@@H]1C[C@]2(O)c3ccccc3N3C(=O)C4(CC4)N([C@@H](OC)c4nc5ccccc5c(=O)n41)[C@H]32`, the IC50 in test [1] was 13 µM; in the test with A2780 it was over 50 µM; in the test with A549, over 50 µM. This compound yielded an inhibition in the test filed under Homo sapiens of 83%.
Take `C[C@@H]1N[C@@H]2N(C1=O)c1ccccc1[C@@]2(O)C[C@H]1C(=O)NCc2nc3ccccc3c(=O)n21`: the IC50 with A2780 and in the test on A549 was over 50 µM throughout. The compound further registered an inhibition in the test filed under Homo sapiens of 27%.
`O=C1NCc2nc3ccccc3c(=O)n2[C@H]1C[C@@]12OCN3[C@@H]1N(C(=O)C31CC1)c1ccccc12`: the IC50 with A2780 and with A549 was over 50 µM in each case. In addition, in the test listed under Homo sapiens, the inhibition came to 51%.
